Data taken from ChEMBL document CHEMBL1255453, “Affinity of ceftaroline and other beta-lactams for penicillin-binding proteins from Staphylococcus aureus and Streptococcus pneumoniae” (Antimicrob Agents Chemother, 2010).
≈ marks a conversion by molar mass, not a printed value.

Experiments:
Streptococcus pneumoniae [1] = experiment: Antibacterial activity against penicillin-resistant Streptococcus pneumoniae 1564 by macrodilution method; type: functional
Outline: (§1)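 CLSI broth macrodilution MICs. The S. aureus set is 5 MRSA strains (hVISA, VISA, VRSA) plus 1 MSSA. The S. pneumoniae set is 7 clonally unrelated clinical isolates, categorised by penicillin G against 2006 CLSI M100-S17 criteria (resistant ≥2 μg/ml, susceptible ≤0.06 μg/ml).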

Staphylococcus aureus [2] = experiment: Antibacterial activity against methicillin-resistant, vancomycin-intermediate, beta-lactamase-positive Staphylococcus aureus 1287 by macrodilution method; type: functional; outline: as §1
[3] = Binding affinity to methicillin-resistant, heteroresistant vancomycin-intermediate, beta-lactamase-negative Staphylococcus aureus 873 PBP3 by competitive binding assay
Streptococcus pneumoniae [4] = experiment: Antibacterial activity against penicillin-resistant Streptococcus pneumoniae 3413 by macrodilution method; type: functional; outline: as §1
Staphylococcus aureus [5] = experiment: Antibacterial activity against methicillin-, vancomycin-susceptible Staphylococcus aureus ATCC 29213 by macrodilution method; type: functional; outline: as §1
Streptococcus pneumoniae [6] = experiment: Antibacterial activity against penicillin-susceptible Streptococcus pneumoniae 1076 by macrodilution method; type: functional; outline: as §1
[7] = Binding affinity to methicillin-, vancomycin-resistant, beta-lactamase-positive Staphylococcus aureus 510 PBP4 by competitive binding assay
[8] = Binding affinity to methicillin-resistant, heteroresistant vancomycin-intermediate, beta-lactamase-negative Staphylococcus aureus 873 PBP2 by competitive binding assay
[9] = Binding affinity to methicillin-resistant, vancomycin-intermediate, beta-lactamase-positive Staphylococcus aureus 1287 PBP1 by competitive binding assay
[10] = Binding affinity to methicillin-resistant, vancomycin-intermediate, beta-lactamase-positive Staphylococcus aureus 1287 PBP2 by competitive binding assay
[11] = Binding affinity to methicillin-, vancomycin-susceptible Staphylococcus aureus ATCC 29213 PBP3 by competitive binding assay
Outline: (§2)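 MSSA grown in brain heart infusion broth and harvested at OD600 0.3–0.4. Lysed with lysozyme, lysostaphin, DNase I, freeze-thaw and sonication; membranes collected at 100,000 × g. Membranes (100 μg protein) incubated with β-lactam 10 min at 37°C, then Bocillin FL 40 μg/ml, 15 min at 37°C. SDS-PAGE, fluorescence at 520 nm. IC50 is 50% inhibition of Bocillin FL binding; 3 membrane isolations.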

[12] = Binding affinity to methicillin-, vancomycin-susceptible Staphylococcus aureus ATCC 29213 PBP1 by competitive binding assay; outline: as §2
[13] = Binding affinity to methicillin-, linezolid-resistant, vancomycin-intermediate, beta-lactamase-positive Staphylococcus aureus 2149A PBP2 by competitive binding assay
[14] = Binding affinity to against methicillin-, daptomycin-resistant, vancomycin-intermediate, beta-lactamase-positive Staphylococcus aureus 25 PBP2 by competitive binding assay
Outline: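 MRSA strain harvested in stationary phase (OD600 >2.00). Membranes prepared by enzymatic lysis, freeze-thaw, sonication and ultracentrifugation, then preincubated with clavulanic acid 1 mg/ml. β-Lactam competition 10 min at 37°C, then Bocillin FL 40 μg/ml, 15 min at 37°C. SDS-PAGE, 520 nm imaging; IC50 = 50% inhibition of Bocillin FL labeling; 3 membrane isolations.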

Staphylococcus aureus [15] = experiment: Antibacterial activity against methicillin-, daptomycin-resistant, vancomycin-intermediate, beta-lactamase-positive Staphylococcus aureus 25 by macrodilution method; type: functional; outline: as §1
[16] = target: T1, Penicillin-binding protein 2x (Streptococcus pneumoniae serotype 4 (strain ATCC BAA-334 / TIGR4), UniProt P14677); experiment: Binding affinity to against penicillin-susceptible Streptococcus pneumoniae 1076 PBP2X by competitive binding assay
T1 sequence (P14677 whole entry): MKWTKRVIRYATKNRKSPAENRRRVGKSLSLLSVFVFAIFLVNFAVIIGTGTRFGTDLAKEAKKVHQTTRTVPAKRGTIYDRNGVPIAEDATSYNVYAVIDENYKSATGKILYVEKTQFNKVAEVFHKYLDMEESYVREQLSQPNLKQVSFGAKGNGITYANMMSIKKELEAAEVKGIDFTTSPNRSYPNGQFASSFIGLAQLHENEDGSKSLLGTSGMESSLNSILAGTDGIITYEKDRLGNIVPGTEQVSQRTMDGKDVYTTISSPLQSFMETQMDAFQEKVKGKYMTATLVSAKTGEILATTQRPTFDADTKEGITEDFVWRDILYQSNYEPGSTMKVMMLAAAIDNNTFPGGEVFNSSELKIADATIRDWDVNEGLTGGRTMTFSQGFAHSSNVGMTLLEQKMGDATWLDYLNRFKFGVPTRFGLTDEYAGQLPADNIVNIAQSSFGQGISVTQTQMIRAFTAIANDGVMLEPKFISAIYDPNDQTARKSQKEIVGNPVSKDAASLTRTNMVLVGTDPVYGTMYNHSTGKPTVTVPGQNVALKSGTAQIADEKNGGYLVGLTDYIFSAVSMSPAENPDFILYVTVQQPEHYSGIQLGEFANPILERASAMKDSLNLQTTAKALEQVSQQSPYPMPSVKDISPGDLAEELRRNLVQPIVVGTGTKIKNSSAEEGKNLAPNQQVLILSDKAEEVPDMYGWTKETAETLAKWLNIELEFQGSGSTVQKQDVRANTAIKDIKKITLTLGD
Outline: (§3)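 Whole pneumococcal cells grown to OD600 0.3 in Todd-Hewitt broth with 0.5% yeast extract, resuspended in 50 mM NaPO4 pH 7.0. Cells (10^8–5 × 10^8 CFU/ml) incubated with β-lactam 10 min at 37°C, then Bocillin FL 10 μg/ml, 15 min at 37°C. SDS-PAGE, 520 nm fluorescence; IC50 = 50% inhibition of Bocillin FL binding; 2 experiments.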

Streptococcus pneumoniae [17] = experiment: Antibacterial activity against penicillin-resistant Streptococcus pneumoniae 2688 by macrodilution method; type: functional; outline: as §1
[18] = Binding affinity to penicillin-resistant Streptococcus pneumoniae 24 PBP2A by competitive binding assay; outline: as §3
[19] = Binding affinity to methicillin-resistant, heteroresistant vancomycin-intermediate, beta-lactamase-negative Staphylococcus aureus 873 PBP1 by competitive binding assay
Streptococcus pneumoniae [20] = experiment: Antibacterial activity against penicillin-resistant Streptococcus pneumoniae 1394 by macrodilution method; type: functional; outline: as §1
[21] = Binding affinity to penicillin-resistant Streptococcus pneumoniae 3413 PBP2A by competitive binding assay
Outline: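 Whole pneumococcal cells were grown to OD600 0.3 in Todd-Hewitt broth plus 0.5% yeast extract, then resuspended in 50 mM NaPO4, pH 7.0. Cells at 10^8 to 5 × 10^8 CFU/ml were exposed to β-lactam for 10 min at 37°C, alongside a reference without drug. They were then labeled with 10 μg/ml Bocillin FL for 15 min at 37°C. Proteins were resolved by SDS-PAGE and fluorescence read at 520 nm. IC50 was taken as 50% inhibition of Bocillin FL binding, from 2 experiments.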

| SMILES | MIC (Streptococcus pneumoniae [1]) [µg/mL] | MIC (Staphylococcus aureus [2]) [µg/mL] | IC50 [3] [µg/mL] | MIC (Streptococcus pneumoniae [4]) [µg/mL] | MIC (Staphylococcus aureus [5]) [µg/mL] | MIC (Streptococcus pneumoniae [6]) [µg/mL] | IC50 [7] [µg/mL] | IC50 [8] [µg/mL] | IC50 [9] [µg/mL] | IC50 [10] [µg/mL] | IC50 [11] [µg/mL] | IC50 [12] [µg/mL] | IC50 [13] [µg/mL] | IC50 [14] [µg/mL] | MIC (Staphylococcus aureus [15]) [µg/mL] | IC50 [16] [nM] | MIC (Streptococcus pneumoniae [17]) [µg/mL] | IC50 [18] [µg/mL] | IC50 [19] [µg/mL] | MIC (Streptococcus pneumoniae [20]) [µg/mL] | further results |
| --- | --- | --- | --- | --- | --- | --- | --- | --- | --- | --- | --- | --- | --- | --- | --- | --- | --- | --- | --- | --- | --- |
| CO/N=C(\C(=O)N[C@@H]1C(=O)N2C(C(=O)O)=C(COC(C)=O)CS[C@H]12)c1csc(N)n1 [CEFOTAXIME] | 32 (≈ 70.3 µM) | 4 (≈ 8.78 µM) | 0.25 (≈ 0.549 µM) | 2 (≈ 4.39 µM) | 2 (≈ 4.39 µM) | 0.03 (≈ 0.0659 µM) | > 128 | 0.5 (≈ 1.1 µM) | 1 (≈ 2.2 µM) | 1 (≈ 2.2 µM) | 1 (≈ 2.2 µM) | 0.25 (≈ 0.549 µM) | 1 (≈ 2.2 µM) | 2 (≈ 4.39 µM) | > 64 | 549 | 16 (≈ 35.1 µM) | 0.5 (≈ 1.1 µM) | 2 (≈ 4.39 µM) | 4 (≈ 8.78 µM) | IC50 [21]: 0.25 µg/mL (≈ 0.549 µM) |
| CO/N=C(\C(=O)N[C@@H]1C(=O)N2C(C(=O)O)=C(CSc3nc(=O)c(O)nn3C)CS[C@H]12)c1csc(N)n1 [CEFTRIAXONE] | 32 (≈ 57.7 µM) | 8 (≈ 14.4 µM) | 0.25 (≈ 0.451 µM) | 2 (≈ 3.61 µM) | 2 (≈ 3.61 µM) | 0.03 (≈ 0.0541 µM) | > 128 | 0.5 (≈ 0.902 µM) | 1 (≈ 1.8 µM) | 1 (≈ 1.8 µM) | 1 (≈ 1.8 µM) | 0.25 (≈ 0.451 µM) | 1 (≈ 1.8 µM) | 2 (≈ 3.61 µM) | > 64 | 180 | 8 (≈ 14.4 µM) | 1 (≈ 1.8 µM) | 2 (≈ 3.61 µM) | 2 (≈ 3.61 µM) | IC50 [21]: 1 µg/mL (≈ 1.8 µM) |
| CC1(C)S[C@@H]2[C@H](NC(=O)Cc3ccccc3)C(=O)N2[C@H]1C(=O)O [PENICILLIN G] | 16 (≈ 47.8 µM) | 32 (≈ 95.7 µM) | 0.03 (≈ 0.0897 µM) | 4 (≈ 12 µM) | 1 (≈ 2.99 µM) | 0.03 (≈ 0.0897 µM) | 64 (≈ 191 µM) | 0.5 (≈ 1.5 µM) | 4 (≈ 12 µM) | 4 (≈ 12 µM) | 1 (≈ 2.99 µM) | 4 (≈ 12 µM) | > 128 | 1 (≈ 2.99 µM) | 64 (≈ 191 µM) |  | 8 (≈ 23.9 µM) |  | 0.5 (≈ 1.5 µM) | 4 (≈ 12 µM) |  |
